Experimental data reported in paper PMC4424118 (Nature structural & molecular biology, 2015).

How the values were obtained:
[1] = target: SSTR3 somatostatin receptor (Homo sapiens, UniProt P32745); test: PRESTO-TANGO / TANGO β-arrestin recruitment assay, SSTR3; assay type: cell-based
[2] = target: T1, MRGPRX2 (Homo sapiens, UniProt Q96LB1); test: TANGO β-arrestin recruitment assay, MRGPRX2; assay type: cell-based; conditions: NCC-1 screen, confirmed in concentration-response studies
T1 sequence (Q96LB1 1-330): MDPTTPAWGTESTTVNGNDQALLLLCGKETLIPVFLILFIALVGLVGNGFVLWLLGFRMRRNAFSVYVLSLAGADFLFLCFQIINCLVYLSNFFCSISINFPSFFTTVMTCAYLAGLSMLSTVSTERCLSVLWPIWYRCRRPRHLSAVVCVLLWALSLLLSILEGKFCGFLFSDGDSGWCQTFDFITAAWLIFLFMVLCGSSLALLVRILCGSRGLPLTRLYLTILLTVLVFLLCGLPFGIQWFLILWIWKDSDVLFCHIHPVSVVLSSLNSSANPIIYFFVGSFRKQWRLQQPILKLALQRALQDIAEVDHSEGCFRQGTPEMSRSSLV

[3] = target: NTSR2 neurotensin receptor (Homo sapiens, UniProt O95665); test: TANGO β-arrestin recruitment assay, NTSR2; assay type: cell-based; conditions: for agonist activity at NTSR2 neurotensin receptors: TANGO, agonist mode
[4] = test system: 91 orphan and poorly annotated GPCRs; test: TANGO screen of the NCC-1 library; assay type: cell-based, human; conditions: of 91 targets tested
[5] = target: T1, MRGPRX2; test: PI hydrolysis assay, MRGPRX2; assay type: cell-based
Method in brief: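 HEK-293T cells were transiently transfected with 10 μg receptor DNA per 15 cm dish and seeded the next day on poly-L-lysine in 1% dialyzed FBS. They were labelled 16 h with 1 μCi/well ³H-inositol in inositol-free DMEM. Concentration series were applied in quadruplicate in HBSS/24 mM NaHCO₃/11 mM glucose/15 mM LiCl, pH 7.4, for 1 h at 37°C. Cells were lysed with 50 mM formic acid, and extracts were counted by SPA beads.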

[6] = target: MLNR motilin receptor TANGO construct; test: TANGO
[7] = target: T2, CX3CR1 chemokine receptor (Homo sapiens, UniProt P49238); test: TANGO β-arrestin recruitment assay, CX3CR1; assay type: cell-based; conditions: n = 4
T2 sequence (P49238 1-355): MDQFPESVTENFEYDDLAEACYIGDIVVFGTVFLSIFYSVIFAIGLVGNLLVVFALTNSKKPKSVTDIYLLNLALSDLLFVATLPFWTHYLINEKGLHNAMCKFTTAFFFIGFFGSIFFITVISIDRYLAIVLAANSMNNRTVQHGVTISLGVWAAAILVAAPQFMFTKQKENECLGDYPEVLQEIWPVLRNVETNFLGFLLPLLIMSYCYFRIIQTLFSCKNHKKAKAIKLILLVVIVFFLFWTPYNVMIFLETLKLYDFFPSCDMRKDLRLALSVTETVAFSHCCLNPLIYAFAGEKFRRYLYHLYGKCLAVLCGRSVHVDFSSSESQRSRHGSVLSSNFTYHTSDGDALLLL

Chain of NTSR2 neurotensin receptor (O95665 whole entry): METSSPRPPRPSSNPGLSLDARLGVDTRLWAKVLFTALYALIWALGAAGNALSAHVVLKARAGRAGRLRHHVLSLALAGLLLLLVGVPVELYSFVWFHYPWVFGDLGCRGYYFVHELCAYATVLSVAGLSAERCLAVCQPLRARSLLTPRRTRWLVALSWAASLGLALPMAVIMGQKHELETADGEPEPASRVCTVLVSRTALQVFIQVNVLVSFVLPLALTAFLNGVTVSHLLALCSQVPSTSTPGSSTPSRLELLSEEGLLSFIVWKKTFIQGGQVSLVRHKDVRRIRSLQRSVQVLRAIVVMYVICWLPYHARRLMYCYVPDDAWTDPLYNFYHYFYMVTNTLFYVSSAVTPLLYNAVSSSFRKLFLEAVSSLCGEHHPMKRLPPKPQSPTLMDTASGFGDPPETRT
Chain of SSTR3 somatostatin receptor (P32745 whole entry): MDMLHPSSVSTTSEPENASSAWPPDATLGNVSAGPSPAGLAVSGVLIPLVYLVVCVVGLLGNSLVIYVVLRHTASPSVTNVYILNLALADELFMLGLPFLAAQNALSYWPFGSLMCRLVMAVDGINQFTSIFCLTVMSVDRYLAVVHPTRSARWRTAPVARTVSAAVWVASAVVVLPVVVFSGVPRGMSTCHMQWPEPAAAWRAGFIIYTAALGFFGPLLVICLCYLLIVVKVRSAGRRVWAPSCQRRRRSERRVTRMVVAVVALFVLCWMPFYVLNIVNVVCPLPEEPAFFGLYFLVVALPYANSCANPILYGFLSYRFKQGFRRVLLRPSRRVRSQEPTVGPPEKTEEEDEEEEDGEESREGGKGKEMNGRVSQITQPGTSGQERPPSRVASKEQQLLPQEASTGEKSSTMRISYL
Chain of MLNR motilin receptor TANGO construct (O43193 whole entry): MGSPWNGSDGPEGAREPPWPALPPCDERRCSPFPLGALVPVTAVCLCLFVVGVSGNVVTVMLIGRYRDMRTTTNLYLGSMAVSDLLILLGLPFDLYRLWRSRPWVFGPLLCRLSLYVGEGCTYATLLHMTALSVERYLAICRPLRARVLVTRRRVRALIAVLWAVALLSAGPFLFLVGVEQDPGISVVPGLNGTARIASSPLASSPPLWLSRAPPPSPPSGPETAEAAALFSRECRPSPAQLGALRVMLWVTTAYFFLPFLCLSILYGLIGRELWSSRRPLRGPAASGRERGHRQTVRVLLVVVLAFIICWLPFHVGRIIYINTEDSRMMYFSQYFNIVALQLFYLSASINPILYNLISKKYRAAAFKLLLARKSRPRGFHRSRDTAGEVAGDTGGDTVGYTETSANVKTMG

In the case of `CNCCC(Oc1ccc(C(F)(F)F)cc1)c1ccccc1` (stereo not drawn) [Fluoxetine, fluoxetine], the “agonist activity at SSTR3 in follow-up assays” value ([1]; follow-up assays (data not shown)) is reported as “not confirmed” and the “agonist activity at the SSTR3 somatostatin receptor” value ([1]; initial PRESTO-TANGO screen) is reported as “modest agonist activity”.

`CC(C)[C@@H](CN1CC[C@@](C)(c2cccc(O)c2)[C@@H](C)C1)NC(=O)[C@H]1Cc2ccc(O)cc2CN1` [JDTic] was tested, and the “activity in the TANGO assay at MRGPRX2” value [2] was “significant activity”.

With `COC(=O)[C@@H]1C[C@H](OC(=O)CSC#N)C(=O)[C@H]2[C@@]1(C)CC[C@H]1C(=O)O[C@H](c3ccoc3)C[C@]21C` [RB64] the “activity in the TANGO assay at MRGPRX2” value [2] was “significant activity”.

For `COc1cccc(OC)c1-c1cc(C(=O)NC2(C(=O)O)C3CC4CC(C3)CC2C4)nn1-c1ccnc2cc(Cl)ccc12` (stereo not drawn) [SR48692], the “agonist activity at NTSR2 neurotensin receptors” value [3] was “agonists”.

For `CC(C)C[C@H](NC(=O)[C@@H](O)[C@H](N)Cc1ccccc1)C(=O)O` [bestatin], the “number of targets with > 2-fold increase in luminescence” value [4] was 59 and the “percent of targets with > 2-fold increase in luminescence” value [4] was 65%.

In the case of `CN1CCC(=C2c3ccccc3C=Cc3ccccc32)CC1` [cyproheptadine], the “activity in the TANGO assay at MRGPRX2” value [2] is reported as “showed activity”.

With `COc1ccc2c(c1)[C@]13CCCC[C@@H]1[C@H](C2)N(C)CC3` [dextromethorphan] the “activity in the TANGO assay at MRGPRX2” value [2] was “showed activity” and the “concentration-dependent activity at MRGPRX2 by PI hydrolysis” value [5] was “confirmed”.

In the case of `COC(=O)C[C@](O)(CCCC(C)(C)O)C(=O)O[C@@H]1C(OC)=C[C@]23CCCN2CCc2cc4c(cc2[C@H]13)OCO4` [homoharringtonine], the “number of targets with greater than 2-fold reduction in luminescence” value [4] is reported as 58 and the “percent of targets with greater than 2-fold reduction in luminescence” value [4] is reported as 64%.

In the case of `CN1CCC(=C2c3ccccc3CC(=O)c3sccc32)CC1` [ketotifen], the “activity in the TANGO assay at MRGPRX2” value [2] is reported as “showed activity”.

For `C[C@@H]1CN([C@H]2CC[C@](C#N)(c3ccc(F)cc3)CC2)CC[C@]1(C(=O)O)c1ccccc1` [levocabastine], the “antagonism of SR48692- or SR142948-induced arrestin recruitment responses” value ([3]; NTSR2-transfected cells, pre-incubation before agonist) was “antagonists”.

`CN1CC[C@]23CCCC[C@H]2[C@H]1Cc1ccc(O)cc13` [levorphan] was tested, and the “activity in the TANGO assay at MRGPRX2” value [2] was “showed activity”.

With `CN1CCC(=C2c3ccccc3CCc3sccc32)CC1` [pizotyline] the “activity in the TANGO assay at MRGPRX2” value [2] was “showed activity”.

With `Oc1ccc(/C=C/c2cc(O)cc(O)c2)cc1` [resveratrol] the “number of targets with greater than 2-fold reduction in luminescence” value [4] was 70 and the “percent of targets with greater than 2-fold reduction in luminescence” value [4] was 77%.

In the case of SR142948, the “agonist activity at NTSR2 neurotensin receptors” value [3] is reported as “agonists”.

For “β-arrestin2-TEV fusion (from UniProt P32121 1-409) (natural protein)”, the fold response above baseline [6] was 184 fold.

B1: CX3CL1: ligand of the CX3CR1 chemokine receptor (protein)
chain: QHHGVTKCNITCSKMTSKIPVALLIHYQQNQASCGKRAIILETRQHRLFCADPKEQWVKDAMQHLDRQAAALTRNGGTFEKQIGEVKPRTTPAAGGMDESVVLEPEATGESSSLEPTPSSQEAQRALGTSPELPTGVTGSSGTRLPPTPKAQDGGPVGTELFRVPPVSTAATWQSSAPHQPGPSLWAEAKTSEAPSTQDPSTQASTASSPAPEENAPSEGQRVWGQGQSPRPENSLEREEMGPVPAHTDAFQDWGPGSMAHVSVVPVSSEGTPSREPVASGSWTPKAEEPIHATMDPQRLGVLITPVPDAQAATRRQAVGLLAFLGLLFCLGVAMFTYQSLQGCPRKMAGEMAEGLRYIPRSCGSNSYVLVPV
Work on B1 yielded an EC50 [7] of 340 pM.
